Measured values as given in ChEMBL document CHEMBL2375275, “Design and synthesis of novel chromenone derivatives as interleukin-5 inhibitors” (Bioorg Med Chem, 2013).

What follows are compounds tested against T1, Interleukin-5 (Mus musculus) (UniProt P04401) (assay: Inhibition interleukin-5 in mouse Y16 cells at 30 uM after 48 hrs by WST-1 assay).
T1 sequence (whole entry): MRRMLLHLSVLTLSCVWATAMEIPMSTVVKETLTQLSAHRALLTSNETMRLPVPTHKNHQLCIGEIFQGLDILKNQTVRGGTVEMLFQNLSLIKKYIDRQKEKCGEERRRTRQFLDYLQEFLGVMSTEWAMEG
Format: cell-based
Method in brief: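 IL-5-dependent pro-B Y16 cells stimulated with 3 U/mL mIL-5 and incubated 48 h with or without sample; cell metabolism read by WST-1 as proliferation index.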

Row | Compound | inhibition
1 | O=C(CCc1coc2cccc(OCC3CCCCC3)c2c1=O)c1ccc(F)cc1 | 93%
2 | N#Cc1ccc(C(O)CCc2coc3cccc(OCC4CCCCC4)c3c2=O)cc1 (centres undefined) | 94%
3 | Cc1ccc(C(O)CCc2coc3cccc(OCC4CCCCC4)c3c2=O)cc1 (centres undefined) | 13.5%
4 | O=C(CCc1coc2cccc(OCC3CCCCC3)c2c1=O)c1ccc(Cl)cc1 | 94%
5 | O=C(CCC1COc2cccc(OCC3CCCCC3)c2C1=O)c1ccc(Cl)c(Cl)c1 (centres undefined) | 40%
6 | O=C(CCc1coc2cccc(OCC3CCCCC3)c2c1=O)c1ccc(O)cc1 | 80%
7 | COc1ccc(C(=O)CCC2COc3cccc(OCC4CCCCC4)c3C2=O)cc1 (centres undefined) | 34%
8 | CC(C)(C)c1ccc(C(=O)CCc2coc3cccc(OCC4CCCCC4)c3c2=O)cc1 | 6.7%
9 | O=C(CCc1coc2cccc(OCC3CCCCC3)c2c1=O)c1ccc2ccccc2c1 | 10%
10 | O=C(CCc1coc2cccc(OCC3CCCCC3)c2c1=O)c1ccccc1 | 12.3%
11 | O=c1c(CCC(O)c2ccc(Cl)c(Cl)c2)coc2cccc(OCC3CCCCC3)c12 (centres undefined) | 94%
12 | O=c1c(CCC(O)c2ccc3ccccc3c2)coc2cccc(OCC3CCCCC3)c12 (centres undefined) | 86%

Continued, values first:

Row | inhibition | Compound
13 | 94% | COc1ccc(C(O)CCc2coc3cccc(OCC4CCCCC4)c3c2=O)cc1 (centres undefined)
14 | 94% | O=c1c(CCC(O)c2ccc(O)cc2)coc2cccc(OCC3CCCCC3)c12 (centres undefined)
15 | 6.6% | CC(C)(C)c1ccc(C(O)CCc2coc3cccc(OCC4CCCCC4)c3c2=O)cc1 (centres undefined)
16 | 91% | COc1ccc(C(=O)CCc2coc3cccc(OCC4CCCCC4)c3c2=O)cc1
17 | 94% | O=c1c(CCC(O)c2ccc(F)cc2)coc2cccc(OCC3CCCCC3)c12 (centres undefined)
18 | 94% | O=c1c(CCC(O)c2ccc(Cl)cc2)coc2cccc(OCC3CCCCC3)c12 (centres undefined)
19 | 70% | Cc1ccc(C(=O)CCc2coc3cccc(OCC4CCCCC4)c3c2=O)cc1
20 | 55% | O=c1c(CCC(O)c2ccc(C(F)(F)F)cc2)coc2cccc(OCC3CCCCC3)c12 (centres undefined)
21 | 68% | O=C(CCc1coc2cccc(OCC3CCCCC3)c2c1=O)c1ccc(Cl)c(Cl)c1
22 | 5.3% | O=C(CCc1coc2cccc(OCC3CCCCC3)c2c1=O)c1ccc(C(F)(F)F)cc1
23 | 94% | O=c1c(CCC(O)c2ccccc2)coc2cccc(OCC3CCCCC3)c12 (centres undefined)
24 | 93% | N#Cc1ccc(C(=O)CCc2coc3cccc(OCC4CCCCC4)c3c2=O)cc1
